Measurements gathered from unrelated publications.
Lines come from different studies, so protocols differ.
Target: Vascular endothelial growth factor receptor 1 (FLT1, Homo sapiens, UniProt P17948)

CO[C@@H]1[C@H](N(C)C(=O)c2ccccc2)C[C@H]2O[C@]1(C)n1c3ccccc3c3c4c(c5c6ccccc6n2c5c31)C(=O)NC4  inhibition (enzyme activity; inhibitor; 1 µM): 57%
CN1CCN(C(=O)c2ccc(NC(=O)Nc3ccc(N(C)c4ccnc(Nc5ccc(CS(C)(=O)=O)cc5)n4)cc3)cc2)CC1  remaining binding (binding; competition with immobilised ligand; 1 µM): 0.4%
CCCCC(=O)Nc1ccc(-c2ccc3ncn(CCC)c(=O)c3c2)cn1  remaining binding (binding; competition with immobilised ligand; 0.5 µM): 98%
C[C@H]1CC[C@H](n2c3cnccc3c3cnc(Nc4ccc5c(n4)CCN(C(=O)CO)C5)nc32)CC1  remaining binding (cell-free assay; competition with immobilised ligand; 1 µM): 93%
O=C1C=C(Nc2ccc(OCc3cn(Cc4ccc(Cl)c(Cl)c4)nn3)cc2)C(=O)c2ccccc21  inhibition (enzyme activity; inhibitor; radiometric; 10 µM): -38%
C=CC(=O)N1CCC[C@@H](n2nc(-c3ccc(Oc4ccccc4)cc3)c3c(N)ncnc32)C1  inhibition (enzyme activity; inhibitor; 1 µM): 33%
C1=C/COCc2cc(ccc2OCCN2CCCC2)Nc2nccc(n2)-c2cccc(c2)COC/1  remaining binding (binding; 0.1 µM): 64%
CC(C)S(=O)(=O)c1ccc2nccc(Nc3ccc4sc(C5CCCC5)nc4c3)c2c1  activity vs control (enzyme activity; inhibitor; 1 µM): 107%
